What was measured:
Format in all cases: protein assay
[1] = target: T1, Alpha-1,2-mannosidase (BT_2199) (Bacteroides thetaiotaomicron, UniProt Q8A5N9); assay: Inhibition of Bacteroides thetaiotaomicron GH92 alpha-mannosidase 2199 assessed as reduction of mannose release using 4NP-mannopyranoside substrate
T1 sequence (Q8A5N9 whole entry): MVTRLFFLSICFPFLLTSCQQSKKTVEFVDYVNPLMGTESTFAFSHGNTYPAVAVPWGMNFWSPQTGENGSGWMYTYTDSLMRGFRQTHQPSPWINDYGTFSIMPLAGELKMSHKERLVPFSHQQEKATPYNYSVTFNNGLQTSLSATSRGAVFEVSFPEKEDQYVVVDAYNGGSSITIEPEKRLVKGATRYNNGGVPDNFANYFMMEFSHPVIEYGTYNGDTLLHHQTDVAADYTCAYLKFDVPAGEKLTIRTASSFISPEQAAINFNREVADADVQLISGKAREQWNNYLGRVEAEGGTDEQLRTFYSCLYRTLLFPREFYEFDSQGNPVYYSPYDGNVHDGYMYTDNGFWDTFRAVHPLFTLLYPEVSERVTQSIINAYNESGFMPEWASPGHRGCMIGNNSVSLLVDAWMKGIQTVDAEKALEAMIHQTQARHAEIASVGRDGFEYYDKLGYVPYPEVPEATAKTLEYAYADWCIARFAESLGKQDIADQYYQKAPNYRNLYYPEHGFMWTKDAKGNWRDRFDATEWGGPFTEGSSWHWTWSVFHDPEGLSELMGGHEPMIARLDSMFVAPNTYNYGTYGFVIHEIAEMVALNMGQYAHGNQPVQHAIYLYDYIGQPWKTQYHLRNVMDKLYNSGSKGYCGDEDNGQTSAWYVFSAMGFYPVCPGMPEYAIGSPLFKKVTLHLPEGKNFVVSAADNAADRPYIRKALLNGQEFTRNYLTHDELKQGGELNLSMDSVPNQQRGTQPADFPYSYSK
In short: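 Recombinant enzymes expressed in E. coli. Bt3990 was purified by IMAC, anion exchange and size exclusion; Bt2199 by IMAC only. Ki was measured with at least five inhibitor concentrations at a substrate concentration ≪ Km for each enzyme. Ki was taken as the x-axis intercept of a plot of […] against inhibitor concentration.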

[2] = substrate: O=[N+]([O-])c1ccc(O[C@H]2O[C@H](CO)[C@@H](O)[C@H](O)[C@@H]2O)cc1; assay: Ratio of Kcat to Km for Bacteroides thetaiotaomicron GH92 alpha-mannosidase GH92 alpha-mannosidase 1769 assessed as mannose release after 16 hrs by HPLC
[3] = substrate: O=[N+]([O-])c1ccc(O[C@H]2O[C@H](CO)[C@@H](O)[C@H](O)[C@@H]2O)cc1; assay: Activity of Bacteroides thetaiotaomicron GH92 alpha-mannosidase GH92 alpha-mannosidase 1769 assessed as mannose release after 16 hrs by HPLC
[4] = substrate: O=[N+]([O-])c1ccc(O[C@H]2O[C@H](CO)[C@@H](O)[C@H](O)[C@@H]2O)cc1; assay: Activity of Bacteroides thetaiotaomicron GH92 alpha-mannosidase GH92 alpha-mannosidase 2111 assessed as mannose release after 16 hrs by HPLC
[5] = substrate: O=[N+]([O-])c1ccc(O[C@H]2O[C@H](CO)[C@@H](O)[C@H](O)[C@@H]2O)cc1; assay: Ratio of Kcat to Km for Bacteroides thetaiotaomicron GH92 alpha-mannosidase GH92 alpha-mannosidase 2111 assessed as mannose release after 16 hrs by HPLC
[6] = substrate: O=[N+]([O-])c1ccc(O[C@H]2O[C@H](CO)[C@@H](O)[C@H](O)[C@@H]2O)cc1; assay: Ratio of Kcat to Km for Bacteroides thetaiotaomicron GH92 alpha-mannosidase GH92 alpha-mannosidase 2629 assessed as mannose release after 16 hrs by HPLC
[7] = substrate: O=[N+]([O-])c1ccc(O[C@H]2O[C@H](CO)[C@@H](O)[C@H](O)[C@@H]2O)cc1; assay: Activity of Bacteroides thetaiotaomicron GH92 alpha-mannosidase GH92 alpha-mannosidase 2629 assessed as mannose release after 16 hrs by HPLC
[8] = substrate: O=[N+]([O-])c1ccc(O[C@H]2O[C@H](CO)[C@@H](O)[C@H](O)[C@@H]2O)cc1; assay: Ratio of Kcat to Km for Bacteroides thetaiotaomicron GH92 alpha-mannosidase GH92 alpha-mannosidase 3527 assessed as mannose release after 16 hrs by HPLC
[9] = substrate: O=[N+]([O-])c1ccc(O[C@H]2O[C@H](CO)[C@@H](O)[C@H](O)[C@@H]2O)cc1; assay: Activity of Bacteroides thetaiotaomicron GH92 alpha-mannosidase GH92 alpha-mannosidase 3527 assessed as mannose release after 16 hrs by HPLC
[10] = substrate: O=[N+]([O-])c1ccc(O[C@H]2O[C@H](CO)[C@@H](O)[C@H](O)[C@@H]2O)cc1; assay: Activity of Bacteroides thetaiotaomicron GH92 alpha-mannosidase GH92 alpha-mannosidase 3773 assessed as mannose release after 16 hrs by HPLC
[11] = substrate: O=[N+]([O-])c1ccc(O[C@H]2O[C@H](CO)[C@@H](O)[C@H](O)[C@@H]2O)cc1; assay: Ratio of Kcat to Km for Bacteroides thetaiotaomicron GH92 alpha-mannosidase GH92 alpha-mannosidase 3773 assessed as mannose release after 16 hrs by HPLC

Which Ki [1] does the source give for `O=C1N[C@@H]2[C@@H](O)[C@@H](O)[C@H](O)[C@@H](CO)N2C1=O` [KIFUNENSINE] here?
Its Ki is 230 µM.

B1: Alpha-1,2-mannosidase (BT_1769) (Bacteroides thetaiotaomicron), Q8A6V7 (protein)
chain: MKLTHILASAAIISTLSACNGSLQTADRTPVDYVNPYIGNISHLLVPTFPTIQLPNSMLRVYPERADYTSELLKGLPLIVTNHRERSAFNFSPYQGEKLRPVITYNYDNEHITPYSFDVELDDNRMKAEYALSHQSAIYRITYEADKPAYLIVNSRNGSIHANENFISGRQQLNDNTNVYVYIEAQEKPISAGILENGTIETSKDNAEGANACAAWRFADGTTTVNLRYGISFISEEQAEKNLHRELKDYNIKALAEAGRQIWNETLGRIQVEGGTEDDKTVFYSSFYRTFERPICMSEGGRYFSAFDGKVHEDNGTPFYTDDWIWDTYRAAHPLRTLIDQQKEEDIIASYLRMAEQMGNMWMPTFPEVTGDTRRMNSNHAVATVADALAKGLKVDTAKAYEACRKGIEEKTLAPWSGAPAGWLDNFYRENGYIPALRVDEPENDPNVHPFEKRQPVAVTLGTSYDQWCLSRIAQALNKKEEAEYYLKCSYNYRNLYNKETAFFHPKDKEGQWIEPFDYRFPGGMGAREYYGENNGWVYRWDVPHNVADLISLMGGNEQFIANLDRTFTEPLGRSKYAFYAKLPDHTGNVGQFSMANEPSLHVPYLYNYAGQPWKTQKRIRQMLKTWFRNDLMGIPGDEDGGGMTSFVVFSSLGFYPVTPGLPAYTIGSPLFTDAKIRLSNGAVFEIEAKNASTDNKYIQSATLNGKEWNKSWFSHDDLMSGGKLVLVMGNKPNKTWASGAEDVPPSLEIK
How did the kcat/Km [2] turn out when B1 was run?
Its kcat/Km is “Not Active”.

What about the Km [3] of the same molecule?
Its Km is “Not Active”.

And the kcat [3]?
The kcat was “Not Active”.

B2: Alpha-1,2-mannosidase (BT_2111) (Bacteroides thetaiotaomicron), Q8A5X5 (protein)
chain: MKRIPLSLFTFLFLLSGLCAAPTKTVWQIGEKNHSASELALSPDKYKEFLANDFGWEDRFYIIGLSSPQKDFPYVLPGPADHWGGTSYTAGIRTHVLNILFGMKEVPETDSWKLIIDLLDTHHELPALFKITINGKSWKYALPKGSGKSIDGDYSQIKPHTIEIPLNSGVIRKGSNSIALTSLEGSWILFDDIRLMGPDNAELNEVNKSVYLRDVKAADFQTTSPVAQPLLVDIEHLSGHPLLEVKVDGKKILEQRLEKGRYILEAPMPVVKSPKTSHYIISADGAILDKGMIRRAPHNTITLADYIDTRMGTAHSRWMIAPGTWMPFSMVKLSPDNQDSGWQSGYDPSFESIGTFSHIHEWTMAGLGIMPANGPLKTEIGSQSSLVKDANSYRSAIDKTSEETKVGYYKVDLTDYQIKAELTATSRCGFQRYTYPQDKDARVMIDLKIPSEYDYQIVEGSVKQTGARRIEGFSKQLSKNVWSADADQNYTIYFVIEFNKDIKKFGGWHDHTLWETDTMTAHYPQRFGCYAEFDTTDHPEVMVRSGISYVDMAGASNNLSNEITEPFGWNFEAVHKHQSDSWNNILNRVRIYSNDYREKVRFYTNLYRAFCRNTFSDADRRWVDAAGNIQKLDDPDAVALGCDAFWNTFWNLNQVWNLIAPEWSSRWVKSQLAMYDANGWLAKGPSGMKYIPVMVGEHEIPLLVSTYQMGIRNYDAEKMFRAIVKMQTTPAQRVANGFAGNRDLETYLQHQYVPADKGRFSNTLEYSYDDWTVSQLAKALGKEEYYRTFSNRGNWWKNAINPATGYAQMRYSNGEWEKNFDPFKSGANHHYVEGNAWQLTFFVPQNVPALTEIIGKELFIDRLSWGFKASEPWRYNAPGDQYWDFPVVQGNQQSMHFAFLFNWAGQPWQTQRWSRSIIDRYYGFDTSNAYLGDEDQGQMSAWFVMAALGLFQTDGGCNAEPVYELGSPLFEKIKIDLGKHFGRGKQFIIKASNTSRENKYIQSAKLNGKKLNSFKFPAKELLKGGTLELEMGDRPNKNWGIK
Which results are given for B2?
Km [4]: Not Active; kcat [4]: Not Active; kcat/Km [5]: Not Active

B3: Alpha-1,2-mannosidase (BT_2629) (Bacteroides thetaiotaomicron), Q8A4H0 (protein)
chain: MKTHFSFKHLLFLGGAVLYSLQSSAVKNPVDYVSTLIGTQSKFELSTGNTYPATALPWGMNFWTPQTGKMGDGWAYTYDADKIRGFKQTHQPSPWMNDYGQFAIMPITGGLVFDQDRRASWFSHKAEVAKPYYYKVYLADHDVTTELAPTERAVMFRFTYPETKNAYVIVDAFDKGSYVKVIPEENKIIGYSTKNSGGVPENFKNYFVIQFDKPFTFVSTVFENNILPNETEAKGNHTGAVIGFATKKGEIVHARVASSFISPEQAELNLKELGKNSFDQLVANGREIWNREMSKIEIEDDNIDNLRTFYSCLYRSMLFPRSFYEIDAKGQVMHYSPYNGEVRPGYMFTDTGFWDTFRCLFPFLNLMYPSMNQKMQEGLVNTYKESGFLPEWASPGHRDCMVGNNSASVVADAYIKGLRGYDIETLWEALKHGANAHLRGTASGRLGYESYNQLGYVANNIGIGQNVARTLEYAYNDWAIYTLGKKLGKPENEIDIYKKHALNYKNVYHPERKLMVGKDNKGVFNPNFDAVDWSGEFCEGNSWHWSFCVFHDPQGLINLMGGKKEFNAMMDSVFVISGKLGMESRGMIHEMREMQVMNMGQYAHGNQPIQHMVYLYNYSSEPWKAQYWIREIMNKLYTAGPDGYCGDEDNGQTSAWYVFSALGFYPVCPGTDEYIIGTPLFKSAKLHLENGKTITIKADNNQLDNRYIKEMKVNGKSQTRNFLTHDQLIKGANIQFQMSPVPNKQRGTTEKDVPYSLSFE
How did the kcat/Km [6] turn out when B3 was run?
Its kcat/Km is “Not Active”.

What about the Km [7] of the same molecule?
Its Km is “Not Active”.

And the kcat [7]?
The kcat was “Not Active”.

B4: Alpha-1,2-mannosidase (BT_3527) (Bacteroides thetaiotaomicron), Q8A1Y1 (protein)
chain: MKKLALLAFTLFSAWNMDAKTITGPVDYVSPLVGTQSKHALSTGNTYPAIALPWGMNFWVPQTGKMGDGWAYTYDADKIRGFKQTHQPSPWINDYGQFSIMPITGKAVFDQDQRASWFSHKAETATPYYYKVYLADHDVVTEIAPTERAAAFRFTFPENDHSYVVVDAFDNGSFVKVIPSENKIIGYTTKNSGGVPANFKNYFVLEFDKPFTYTAAVANGNIDTNKLEANDKHAGALIGFKTRKGEQVNVRVASSFISPEQAELNLKELGKDNIDQIAAKGRKVWNDVLGRIEVEDDDIDHLRTFYSCLYRSVLFPRSFYEIDAKGDIVHYSPYNGEVLPGYMFTDTGFWDTFRCLFPFLNLMYPSMNMKMQEGLVNTYKESGFLPEWASPGHRGCMVGNNSASVVADAYLKGLKGYDIETLWEAVKHGANAVHPQVSSTGRLGYDYYNKLGYVPYNVGINENAARTLEYAYNDWCIYQLGKALNKPKKEIEIFAKRAMNYKNLYDPEHKLMRGKNEDGKFQSPFNPLKWGDAFTEGNSWHYTWSVFHDPQGLIDLMGGKDGFNQMMDSVFILPPVFDDSYYGGVIHEIREMQIMNMGNYAHGNQPIQHMLYMYNYSGQPWKAQHWIREVMDKLYTPAPDGYCGDEDNGQTSAWYVFSAMGFYPVCPGTDEYILGTPYFKQMKLHLENGKTVTISAPNNGDDKRYISSMTLNGKDHTKNYVTHEDLMNGASITFKMDSKPNEQRGTKETDFPYSFSNEFKKKK
B4 was tested. Which kcat/Km [8] did it give?
The kcat/Km was “Not Active”.

And the Km [9]?
The Km was “Not Active”.

What about the kcat [9] of the same molecule?
Its kcat is “Not Active”.

B5: Alpha-1,2-mannosidase, putative (BT_3773) (Bacteroides thetaiotaomicron), Q8A193 (protein)
chain: MNAFKLLMAASCFLGLATSGVAKQDYSKSEGLLQYVDPYIGSGFHGHVFVGTSVPYGMVQLGPNNIHKGWDWCSGYHYSDSILIGFSHTHLSGTGCTDLGDILIMPLNEIRTPRGNQDDIRDGYASKYSHDNEIARPEYYSLILDRYNIKAELTATDRVGFHRYTYPEGKPVSILIDLREGNGSNAYDSYIRKVDDYTVEGYRYVRGWSPSRKVYFVLKSDQKIEKFTAYDDNTPKLWDQLKVESVKSVLTFGNVKEVKIKVAISSVSCDNAAMNLQAELSHWDFDKVVKMSSDRWNKQLDKMTVESDDEAAKRVFYTAHYHTMIAPTLYCDVNGEYRGMNDMIYTDPKKANYTTLSLWDTYRALNPLMTIIQPEMVDNVINSMLSIYRQQDKLPIWPLMSGETNCMPGYSSVPVIADAYLKGFTGFDAEEALTAMKATATYEGQNGVPYVMAKGYIPADKIHEATSIAMEYAVDDWGIAAMAQKMGKTADYETFSKRAHYYKNYFDSSIHFIRPKLEDGSWRTPYDPARSIHGVGDFCEGNGWQYTFFAPQDPYGLISLFGGDKPFTSKLDSFFTNNDSMGEGASSDITGLIGQYAHGNEPSHHIAYLYTYAGEQWKTAEKVRFIMSDFYTDQPDGIIGNEDCGQMSAWYLLSAMGFYQVNPSDGVFAFGSPRFKKIEVKVRGGKVFTVEAPNNSKDNIYIQKVYLNGKPYHKSYITYDDIINGSTLKFEMGKKPAKNFGKASANRPIVLNK
What does the source list for B5?
Km [10]: Not Active; kcat [10]: Not Active; kcat/Km [11]: Not Active
